Key:
Pichia kudriavzevii = test: Anti-fungal activity against Candida krusei ATCC 6258 after 48 hrs by broth microdilution method; assay type: functional; details: ATCC 6258, 48 h
Method in brief: (§1)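 CLSI broth microdilution in RPMI 1640 (with glutamine, without bicarbonate) buffered to pH 7.0 with MOPS. Inoculum was prepared from 24 h Sabouraud dextrose agar subcultures, final 0.5 to 2.5 10^3 cfu/mL. Twofold dilutions were made from DMSO stocks. Incubated 35 °C for 48 h. MIC was the lowest concentration with no visible growth; for the fluconazole reference, MIC was taken at about 80% growth inhibition versus control.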

Nakaseomyces glabratus = test: Anti-fungal activity against drug-resistant Candida glabrata after 48 hrs by broth microdilution method; assay type: functional
Method in brief: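 Clinical resistant C. glabrata isolate, stored frozen in glycerol and subcultured twice on Sabouraud dextrose agar. CLSI broth microdilution in RPMI 1640 (glutamine, no bicarbonate) buffered to pH 7.0 with MOPS. Inoculum from 24 h subcultures, final 0.5 to 2.5 x10^3 cfu/mL. DMSO-dissolved compounds in twofold dilutions, 35 C for 48 h. MIC is the lowest concentration giving complete visual growth inhibition; fluconazole reference read at about 80% inhibition.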

Staphylococcus aureus = test: Antibacterial activity against Staphylococcus aureus ATCC 29213 after 18 to 24 hrs by broth microdilution method; assay type: functional
Method in brief: (§2)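 CLSI broth microdilution in Mueller Hinton broth, with inoculum from 24 h Mueller Hinton agar subcultures, final about 5 10^5 cfu/mL. Compounds were dissolved in DMSO and tested as twofold dilutions in wells. Plates were incubated at 35 °C for 18–24 h. MIC was read as the lowest concentration completely inhibiting visible growth. Ciprofloxacin was the reference.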

Candida parapsilosis = test: Anti-fungal activity against Candida parapsilosis ATCC 90018 after 48 hrs by broth microdilution method; assay type: functional; details: Lodderomyces parapsilosis, ATCC 90018, 48 h; method in brief: as §1
[1] = Cytotoxicity against human U937 cells assessed as cell viability at 10 to 100 ug/ml after 48 hrs by MTT assay relative to control; assay type: cell-based, U-937; details: read-out: Activity
Method in brief: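 U937 human monocytic cells, 4 10^3 per well in RPMI-1640 with 10% FBS, L-glutamine, penicillin and streptomycin, at 37 °C and 5% CO2. Compounds in DMSO were added at five final concentrations for 48 h, in triplicate. MTT was added for 4 h, formazan was dissolved overnight in SDS/23% DMF, and OD was read at 570 nm. Results are % reduction in viable cells versus control.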

Pseudomonas aeruginosa = test: Antibacterial activity against Pseudomonas aeruginosa ATCC 27853 after 18 to 24 hrs by broth microdilution method; assay type: functional; method in brief: as §2
Candida albicans [2] = test: Anti-fungal activity against Candida albicans ATCC 90028 after 48 hrs by broth microdilution method; assay type: functional; details: ATCC 90028, 48 h; method in brief: as §1
Candida albicans [3] = test: Antibiofilm activity against Candida albicans SC5314 after 24 hrs by turbidity assay; assay type: functional
Method in brief: (§3)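 Biofilms were grown on Calgary device pegs from a 10^6 cfu/mL inoculum for 24 h at 37 °C. Pegs were rinsed in saline, then challenged with twofold dilutions for 24 h at 35 °C. Biofilm was recovered by 5 min sonication into RPMI 1640 with 2% glucose and incubated overnight. OD was read at 550 nm plus visual turbidity. MBEC was the lowest concentration preventing regrowth. MBIC was the minimum concentration preventing initial biofilm formation, judged by visual turbidity.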

Candida albicans [4] = test: Antibiofilm activity against Candida albicans SC5314 after 24 hrs by spectrophotometric method; assay type: functional; method in brief: as §3
Enterococcus faecalis = test: Antibacterial activity against Enterococcus faecalis ATCC 29212 after 18 to 24 hrs by broth microdilution method; assay type: functional; method in brief: as §2
Escherichia coli = test: Antibacterial activity against Escherichia coli ATCC 25922 after 18 to 24 hrs by broth microdilution method; assay type: functional; method in brief: as §2

SMILES: Cl.O=C(OC(Cn1ccnc1)c1ccccc1)c1ccc(-c2ccccc2)cc1 (stereo not drawn)
- MIC (Pichia kudriavzevii): 8 µg/mL
- MIC (Nakaseomyces glabratus): 2 µg/mL
- MIC (Staphylococcus aureus): 512 µg/mL
- MIC (Candida parapsilosis): 0.125 µg/mL
- viability at 48 h [1]: 70 to 80%
- MIC (Pseudomonas aeruginosa): 256 µg/mL
- MIC (Candida albicans [2]): 0.125 µg/mL
- MBIC (Candida albicans [3]): 8 µg/mL
- MBEC (Candida albicans [4]): 1024 µg/mL
- MIC (Enterococcus faecalis): 128 µg/mL
- MIC (Escherichia coli): 512 µg/mL

SMILES: Cl.O=C(/C=C/c1ccccc1)OC(Cn1ccnc1)c1ccccc1 (stereo not drawn)
- MIC (Pichia kudriavzevii): 16 µg/mL
- MIC (Nakaseomyces glabratus): 8 µg/mL
- MIC (Staphylococcus aureus): 8 µg/mL
- MIC (Candida parapsilosis): 1 µg/mL
- viability at 48 h [1]: 70 to 80%
- MIC (Pseudomonas aeruginosa): 256 µg/mL
- MIC (Candida albicans [2]): 1 µg/mL
- MBIC (Candida albicans [3]): 8 µg/mL
- MBEC (Candida albicans [4]): 1024 µg/mL
- MIC (Enterococcus faecalis): 64 µg/mL
- MIC (Escherichia coli): 512 µg/mL

SMILES: CCCC(=O)OC(Cn1ccnc1)c1ccc(Cl)cc1.Cl (stereo not drawn)
- MIC (Pichia kudriavzevii): 4 µg/mL
- MIC (Nakaseomyces glabratus): 16 µg/mL
- MIC (Staphylococcus aureus): 64 µg/mL
- MIC (Candida parapsilosis): 1 µg/mL
- viability at 48 h [1]: 70 to 80%
- MIC (Pseudomonas aeruginosa): 256 µg/mL
- MIC (Candida albicans [2]): 0.5 µg/mL
- MBIC (Candida albicans [3]): >32 µg/mL
- MBEC (Candida albicans [4]): 1024 µg/mL
- MIC (Enterococcus faecalis): 256 µg/mL
- MIC (Escherichia coli): 512 µg/mL
